Sampled rows, rich in hits. Any-hit rate of the full collection: about 6.5%.
Pyk2 oligo antag: antagonists of Pyk2 self-association, primary screen, Q293 cells, FERM NanoBiT luminescence, HTS. Protein-tyrosine kinase 2-beta (Homo sapiens), Q14289. active compounds read low. z-score (the deposit names both 25 µM and 10 µM). actives 0.83% (n = 99,000). AID 1347419, 2020;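 active = Z-score of -3 or lower, scaled per plate to the spread of control and sample wells; inactive = z-score above -3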;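 also: negative z-score means lost luminescence so less FERM oligomerization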
PostGolgi yeast: phenotypic screen on post-Golgi transport, primary screen; actives 0.9% (n = 98,000); AID 739, 2007; post-Golgi transport phenotypic cell assay; inhibition, % at 10 µM;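 also: yeast cells grown in 1536-well plates; yeast grown about 18 h at 30C before absorbance read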
Ecoli tolC: growth inhibitors of E. coli tolC mutant, primary screen, strain BW25113 ΔtolC::kan, 384-well | OD615 | growth inhibition, % at 10 µM (by protocol) | actives 2.2% (n = 65,000) | AID 573, 2007;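 active = growth inhibition at or above a cutoff equal to the mean over every tested compound plus 3 SD, cut at about 60% in these data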;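 also: growth measured after 20 h incubation at 37 °C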
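Material: E. coli BW25113 ΔtolC::kan, tolC deletion mutant strain. Measure: percent growth inhibition. Schedule: 37 °C, 20 h exposure. Doses: single-point testing at 10 µM. Signal: A615 absorbance measurement. Buffer or medium: kanamycin-containing LB broth (50 µg/mL).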
PostGolgi ctrl: growth inhibition of yeast control strain, primary screen, counter-screen for post-Golgi transport modulator project. efflux-deficient yeast background strain, growth absorbance A615, 16 h. inhibition, % at 10 µM. actives 5% (n = 98,000). AID 738, 2007
Candida biofilm: clotrimazole potentiators killing Candida biofilms, primary screen, with clotrimazole, Alamar Blue. actives 0.14% (n = 85,000). C. albicans biofilm + clotrimazole. inhibition, % at 6 µM;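 active = inhibition above 20%; inactive = inhibition below 20%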;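 also: preformed 24 hr biofilms exposed to compound for 48 hr; 0% = biofilm without compound and 100% = blank killed by clotrimazole plus chlorhexidine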
E coli WT exp: growth inhibitors of wild-type E. coli, primary screen, strain BW25113, expanded library, OD600 | growth inhibition, % at 100 µM | AID 710, 2007 | actives 0.15% (n = 98,000) | OD600 absorbance;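 active = growth inhibition above about 50% at one test dose, limit read from the data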;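 also: growth measured after 20 h incubation at 37 °C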
Numbers without * were called inactive. Rule as the data show it, unless noted: active = inhibition above about 30%; inactive = the rest.

CC1Oc2ccccc2N(Cc2ccccc2F)C1=O (stereo not drawn) was read as PostGolgi yeast 19.5, Ecoli tolC 17.7, PostGolgi ctrl 9.2 and E coli WT exp 10.0.
`CCOC(=O)c1cc2sccc2n1CC(=O)Nc1ccc2c(c1)OCCO2` gave Pyk2 oligo antag -3.93*, PostGolgi yeast -0.2, Ecoli tolC 6.7, PostGolgi ctrl 0.0, Candida biofilm 2.8 and E coli WT exp -11.0.
Screening CC(C)OC(=O)c1cccnc1SCC(=O)N(C)c1ccccc1 returned Pyk2 oligo antag 0.88, PostGolgi yeast 8.6, PostGolgi ctrl 13.8, Candida biofilm 2.2 and E coli WT exp -3.0.
For CC1=C(C(=O)Nc2ccc(Br)cc2)C(c2ccco2)NC(=O)N1 (stereo not drawn) the results were Pyk2 oligo antag -1.06, PostGolgi yeast 16.2, PostGolgi ctrl -1.6, Candida biofilm 2.6 and E coli WT exp 2.0.
For CN1C(=S)SC(N(O)C(=O)Nc2ccccc2)C1(C)C (stereo not drawn) the results were Pyk2 oligo antag 1.81, PostGolgi yeast 1.6, Ecoli tolC 7.5, PostGolgi ctrl 5.2, Candida biofilm 5.4 and E coli WT exp -3.0.
CC(NC(=O)C1(C)CC1(Br)Br)C(C)(C)C (stereo not drawn) was read as Pyk2 oligo antag 0.69, PostGolgi yeast 1.9, PostGolgi ctrl 26.2 and E coli WT exp -2.0.
O=C(Oc1cccc(-n2cnnn2)c1)c1ccco1 was read as Pyk2 oligo antag 0.4 and Candida biofilm -1.9.
O=S(=O)(Nc1cccc(-c2nc3cccnc3s2)c1)c1ccc2c(c1)OCCO2 was read as PostGolgi yeast 30.4*, Ecoli tolC 16.6, PostGolgi ctrl 80.4*, Candida biofilm 0.0 and E coli WT exp -3.0.
`COc1cc(NS(=O)(=O)c2ccc(C)c(C)c2)c(OC)cc1Cl` gave Pyk2 oligo antag -1.6, PostGolgi yeast -6.8, PostGolgi ctrl 46.9*, Candida biofilm 7.5 and E coli WT exp -12.0.
For COc1ccc(-c2csc(NCc3ccco3)n2)cc1C the results were Pyk2 oligo antag 0.14, PostGolgi yeast 1.2, Ecoli tolC 64.7*, PostGolgi ctrl 3.9, Candida biofilm -2.9 and E coli WT exp -1.0.
For Cc1cc(NCc2ccccn2)ccc1Br the results were Pyk2 oligo antag 0.45, PostGolgi yeast -3.1, PostGolgi ctrl 15.9 and E coli WT exp 15.0.
COC(=O)[C@H](Cc1ccccc1)NC(=O)NCCC1=CCCCC1 was read as Pyk2 oligo antag 0.37, PostGolgi yeast -5.3, PostGolgi ctrl 7.6, Candida biofilm 2.0 and E coli WT exp -10.0.
O=C(CNC(=O)c1ccco1)OCc1ccc(Cl)cc1 was read as Pyk2 oligo antag 1.35, PostGolgi yeast -9.9, Ecoli tolC -4.5, PostGolgi ctrl -2.0, Candida biofilm 2.4 and E coli WT exp 6.0.
`O=C(CCc1ccc(S(=O)(=O)N2CCOCC2)cc1)Nc1nccs1` gave Pyk2 oligo antag 0.37, PostGolgi yeast -4.9, PostGolgi ctrl 13.8, Candida biofilm 4.7 and E coli WT exp 3.0.
`CCn1c2ccccc2c2cc(/C=N/n3cnnc3)ccc21` gave Pyk2 oligo antag -1.58, PostGolgi yeast 10.1, Ecoli tolC 40.0, PostGolgi ctrl 41.9*, Candida biofilm 8.1 and E coli WT exp -6.0.
For CC1CCCCC12NC(=O)N(CC(=O)NC(=O)NCc1ccco1)C2=O (stereo not drawn) the results were Pyk2 oligo antag 0.55, PostGolgi yeast 4.1, PostGolgi ctrl 4.2 and E coli WT exp -3.0.
O=C(c1cccc(S(=O)(=O)N2CCCCC2)c1)N1CCCCC1 was read as Pyk2 oligo antag 0.63, PostGolgi yeast 13.0, Ecoli tolC -11.2, PostGolgi ctrl 37.8*, Candida biofilm -4.1 and E coli WT exp 0.0.
Screening Cc1ccc(C)n1N1C(=O)/C(=C\c2ccc(Cl)cc2)SC1=S returned Pyk2 oligo antag 0.82, PostGolgi yeast 39.8*, PostGolgi ctrl 38.7*, Candida biofilm 3.8 and E coli WT exp -14.0.
CCCC(=O)Nc1ccc2c(c1)nc(CN1CCN(C(C)=O)CC1)n2C was read as Pyk2 oligo antag -0.17, PostGolgi yeast 4.2, PostGolgi ctrl 31.3*, Candida biofilm 10.0 and E coli WT exp -8.0.
Screening CCOc1ccc(C(=O)C2CCN(CC(=O)Nc3ccccc3N3CCOCC3)CC2)cc1 returned Pyk2 oligo antag -2.23, PostGolgi yeast -11.1, Ecoli tolC 76.4*, PostGolgi ctrl 2.4, Candida biofilm 4.8 and E coli WT exp -9.0.
COc1ccc2c(c1)OC13CCCCC1C2C(C(=O)c1ccccc1)C(=O)N3 (stereo not drawn) was read as PostGolgi yeast -6.4, PostGolgi ctrl -10.2, Candida biofilm 1.9 and E coli WT exp -13.0.
`O=C(Nc1cccc(Cl)c1)N(CCCN1CCOCC1)Cc1ccccc1F` gave Pyk2 oligo antag -0.38, PostGolgi yeast -0.2, Ecoli tolC 68.2*, PostGolgi ctrl 4.2, Candida biofilm 3.1 and E coli WT exp 40.0.
CCOC(=O)Nc1ccc(OC)cc1S(=O)(=O)N1CCCCC1 was read as Pyk2 oligo antag -0.96, PostGolgi yeast -3.8, Ecoli tolC -11.4, PostGolgi ctrl 23.9, Candida biofilm 4.1 and E coli WT exp 3.0.
For N#Cc1c(C(F)(F)F)cc(-c2ccco2)nc1SCc1ccccn1 the results were Pyk2 oligo antag -0.47, PostGolgi yeast 13.7, Ecoli tolC 14.3, PostGolgi ctrl 8.7, Candida biofilm 1.8 and E coli WT exp -5.0.
For CCN(CC)C(=O)Cn1nc(C)c2ccccc2c1=O the results were Pyk2 oligo antag 0.5, PostGolgi yeast 22.5, PostGolgi ctrl -9.1, Candida biofilm 4.6 and E coli WT exp 0.0.
Screening COCc1nnc(NC(=O)CC(C)C)s1 returned Pyk2 oligo antag -0.33 and Candida biofilm -1.4.
Screening Cc1cc(N2CCC(C)CC2)c(F)cc1[N+](=O)[O-] returned Pyk2 oligo antag -0.26, PostGolgi yeast 18.1, PostGolgi ctrl -5.8 and E coli WT exp 11.0.
For Cn1c(=O)n(C)c2cc(S(=O)(=O)NCCO)ccc21 the results were Pyk2 oligo antag 0.26, PostGolgi yeast 14.2, PostGolgi ctrl 13.2, Candida biofilm 8.1 and E coli WT exp -1.0.
C=CCNC1=C(Cl)C(=O)N(c2ccccc2Cl)C1=O was read as Pyk2 oligo antag 1.04, PostGolgi yeast -2.7, Ecoli tolC -2.6, PostGolgi ctrl 34.0*, Candida biofilm 4.5 and E coli WT exp 7.0.
For CCc1cc2c(=O)n(Cc3ccco3)c(SCc3c(C)noc3C)nc2s1 the results were Pyk2 oligo antag -0.49, PostGolgi yeast -4.5, Ecoli tolC 64.7*, PostGolgi ctrl 32.5*, Candida biofilm 9.2 and E coli WT exp -28.0.
`COc1cccc(C(=O)N2CCN(C3CCC(c4ccccc4)CC3)CC2)c1OC` (stereo not drawn) gave Pyk2 oligo antag -0.42, PostGolgi yeast 93.6*, Ecoli tolC 14.1, PostGolgi ctrl 54.4* and E coli WT exp 14.0.

Bioassay records: PubChem BioAssay, several laboratories
